Data on 9 molecules can be found in ChEMBL document CHEMBL1137089, “Identification of putative agouti-related protein(87-132)-melanocortin-4 receptor interactions by homology molecular modeling and validation using chimeric peptide ligands” (J Med Chem, 2004).

pEC50, pIC50: −log10 of the molar value. *1 amine or outer side, *2 acyl side, *3 side chain or, on linkers, in order; H or OH if unused. Where a SMILES comes first, the peptide text is derived from it. Bridges are numbered along the chain shown (N, C = ends). [ ]: non-standard residue; d: D form. The star is where a group is joined. X4 = O=C(C(=O)[*:2])[C@H](Cc1ccccc1)N[*:1]; X3 = NN[C@@H](Cc1ccc(O)cc1)C(=O)*; Dap = NC[C@H](N)C(=O)O Bounds are passed on as bounds.

Assay [1] concerns the target T1, Melanocortin receptor 4 (Mus musculus, UniProt P56450). Description: Inhibitory concentration towards melanocortin MC4 receptor by displacing radioligand [125I]-hAGRP(87-132).
The target of assay [2] is T1, Melanocortin receptor 4. Description: Inhibitory concentration towards melanocortin MC4 receptor by displacing radioligand [125I]NDP-MSH. The method, boiled down:
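Whole HEK-293 cells stably expressing the mouse MC4 receptor, plated at 0.3 × 10⁶ cells/well the day before. Cells washed, lysed in NaOH/Triton X-100, and counted by γ-counter. IC50 by nonlinear least-squares fit; duplicate wells, at least two independent experiments, mean ± SD.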

Assay [3] deals with Melanocortin receptor 3 (Mus musculus, UniProt P33033). Description: Effective concentration against mouse Melanocortin 3 receptor. It counts as functional. As to conditions: for Kb: read-out: pA2 (converted). The method, boiled down: (§1)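 HEK-293 cells stably expressing the mouse melanocortin receptor (G418 selection), transiently transfected with CRE/β-galactosidase reporter. EC50 by nonlinear least-squares fit; SEM from at least three independent experiments.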
Chain of Melanocortin receptor 3 (P33033 whole entry): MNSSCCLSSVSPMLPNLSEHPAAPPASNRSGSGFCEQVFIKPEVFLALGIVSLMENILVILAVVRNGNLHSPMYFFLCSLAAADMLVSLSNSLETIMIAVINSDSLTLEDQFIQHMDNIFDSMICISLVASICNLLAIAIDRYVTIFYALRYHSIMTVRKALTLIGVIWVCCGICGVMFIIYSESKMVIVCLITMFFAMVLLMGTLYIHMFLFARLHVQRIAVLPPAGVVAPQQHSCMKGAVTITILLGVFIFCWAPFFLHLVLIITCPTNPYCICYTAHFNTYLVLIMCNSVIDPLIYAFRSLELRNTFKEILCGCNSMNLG

The target of assay [4] is Melanocyte-stimulating hormone receptor (Mus musculus, UniProt Q01727). Description: Effective concentration against mouse Melanocortin 1 receptor. Format: functional. The method, boiled down:
as §1

In assay [5] the target is Melanocortin receptor 5 (Mus musculus, UniProt P41149). Description: Effective concentration against mouse Melanocortin 5 receptor. Format: functional. The method, boiled down:
as §1

The target in assay [6] is T1, Melanocortin receptor 4. Description: Effective concentration against mouse melanocortin MC4 receptor. Format: functional. The method, boiled down:
as §1

T1 sequence (P56450 whole entry): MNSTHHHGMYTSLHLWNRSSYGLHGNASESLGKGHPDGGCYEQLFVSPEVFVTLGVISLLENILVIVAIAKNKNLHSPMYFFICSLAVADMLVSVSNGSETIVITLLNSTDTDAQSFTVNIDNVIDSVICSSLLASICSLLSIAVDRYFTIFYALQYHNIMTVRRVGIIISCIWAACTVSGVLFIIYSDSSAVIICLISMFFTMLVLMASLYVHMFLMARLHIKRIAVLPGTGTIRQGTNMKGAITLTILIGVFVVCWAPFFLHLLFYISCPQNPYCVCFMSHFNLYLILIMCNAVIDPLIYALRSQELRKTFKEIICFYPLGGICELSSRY
Chain of Melanocortin receptor 5 (P41149 whole entry): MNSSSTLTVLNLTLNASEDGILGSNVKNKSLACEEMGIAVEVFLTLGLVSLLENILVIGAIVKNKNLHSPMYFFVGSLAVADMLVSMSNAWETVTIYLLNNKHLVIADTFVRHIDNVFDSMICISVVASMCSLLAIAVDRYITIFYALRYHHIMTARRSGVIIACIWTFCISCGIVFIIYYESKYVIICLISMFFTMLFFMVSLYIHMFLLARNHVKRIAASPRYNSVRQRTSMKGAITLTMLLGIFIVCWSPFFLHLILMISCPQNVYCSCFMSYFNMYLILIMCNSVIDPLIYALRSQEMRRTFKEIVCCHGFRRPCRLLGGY
Chain of Melanocyte-stimulating hormone receptor (Q01727 whole entry): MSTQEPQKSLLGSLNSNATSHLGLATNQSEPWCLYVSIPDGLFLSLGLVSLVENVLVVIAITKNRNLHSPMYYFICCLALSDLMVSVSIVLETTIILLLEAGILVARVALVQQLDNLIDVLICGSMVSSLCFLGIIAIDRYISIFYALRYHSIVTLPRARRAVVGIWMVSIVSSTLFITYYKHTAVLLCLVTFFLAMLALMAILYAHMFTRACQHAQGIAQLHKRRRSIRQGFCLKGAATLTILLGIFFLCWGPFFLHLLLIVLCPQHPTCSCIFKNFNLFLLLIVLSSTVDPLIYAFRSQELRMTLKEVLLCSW

For orientation: pIC50 means the IC50 on a negative log10 scale, so that one unit is a factor of ten. A higher pIC50 goes with a small IC50. As for `C[C@@H]1NC(=O)[C@H](CC(N)=O)NC(=O)[C@H](Cc2ccccc2)NC(=O)[C@H](Cc2ccccc2)NC(=O)[C@H](CCCNC(=N)N)NC(=O)[C@@H](NC(=O)[C@@H](N)Cc2ccc(O)cc2)CC(=O)NC[C@@H](C(=O)N[C@@H](Cc2ccc(O)cc2)C(N)=O)NC(=O)[C@H](Cc2ccccc2)NC1=O`, the negative logarithm of the IC50 (pIC50) was 5.49 in assay [1] and 5.32 in assay [2].
With `C[C@@H]1NC(=O)[C@@H](CC(N)=O)NC(=O)[C@H](Cc2ccccc2)NC(=O)[C@@H](Cc2ccccc2)NC(=O)[C@H](CCCN=C(N)N)NC(=O)[C@@H](NC(=O)[C@@H](N)Cc2ccc(O)cc2)CC(=O)NC[C@@H](C(=O)N[C@@H](Cc2ccc(O)cc2)C(=O)O)NC(=O)[C@@H](Cc2ccccc2)NC1=O`, in assay [3], the Kb is 2 µM.
The term pEC50 denotes the EC50 on a negative log10 scale, so that one unit is a factor of ten. A high value points to a small EC50. As for `CSCC[C@@H]1NC(=O)[C@H](C)NC(=O)[C@H]([C@@H](C)O)NC(=O)CNC(=O)[C@H](CC(C)C)NC(=O)[C@H](CCCCN)NC(=O)[C@H](CCCN=C(N)N)NC(=O)[C@@H]2CSSSSC[C@@H]3NC(=O)[C@@H]4CCCN4C(=O)[C@H](C(C)C)NC(=O)[C@H](CCC(N)=O)NC(=O)[C@H](CCC(N)=O)NC(=O)CNC(=O)[C@H](CC(C)C)NC(=O)[C@@H]4CSSSSC[C@H](NC(=O)[C@H]([C@@H](C)O)NC(=O)[C@H](C)NC(=O)[C@H](CSSSSC[C@@H](C(=O)N[C@@H](CO)C(=O)N[C@@H](CCCN=C(N)N)C(=O)N[C@H](C(=O)O)[C@@H](C)O)NC(=O)[C@@H]5CCCN5C(=O)[C@H](CC(N)=O)NC1=O)NC(=O)[C@@H]1CCCN1C(=O)[C@H](CC(=O)O)NC(=O)[C@H](CSSSSC[C@H](N)C(=O)N[C@@H](C(C)C)C(=O)N[C@@H](CCCN=C(N)N)C(=O)N[C@@H](CC(C)C)C(=O)N[C@@H](Cc1c[nH]cn1)C(=O)N[C@@H](CCC(=O)O)C(=O)N[C@@H](CO)C(=O)N4)NC3=O)C(=O)N[C@@H](Cc1ccc(O)cc1)C(=O)N[C@H]1CSSSSC[C@H](NC(=O)[C@H](Cc3ccccc3)NC(=O)[C@H](C)NC(=O)[C@H](CC(N)=O)NC(=O)[C@H](Cc3ccccc3)NC(=O)[C@H](Cc3ccccc3)NC(=O)[C@H](CCCN=C(N)N)NC1=O)C(=O)N[C@@H](Cc1ccc(O)cc1)C(=O)N2`, the negative-log IC50 (pIC50) in assay [1] was 8.26. The pEC50 in assay [4] was less than 4.00. Besides, the Kb in assay [3] is 0.00126 µM.
For the molecule `C[C@@H]1NC(=O)[C@H](CC(N)=O)NC(=O)[C@H](Cc2c[nH]c3ccccc23)NC(=O)[C@H](CCCNC(=N)N)NC(=O)[C@H](Cc2ccccc2)NC(=O)[C@@H](NC(=O)[C@@H](N)Cc2ccc(O)cc2)CC(=O)NC[C@@H](C(=O)N[C@@H](Cc2ccc(O)cc2)C(N)=O)NC(=O)[C@H](Cc2ccccc2)NC1=O` (H-YDFRWNAF[Dap]Y-NH2; lactam 2-9), the results for the pIC50 in assay [1] and in assay [2] were 5.39 and 5.04, respectively. Moreover, the negative logarithm of the EC50 (pEC50) in assay [5] was 5.41; in assay [4], 4.71; in assay [6] it was 4.87.
Take `C[C@@H]1NC(=O)[C@H](CC(N)=O)NC(=O)[C@H](Cc2ccccc2)NC(=O)[C@H](Cc2ccccc2)NC(=O)[C@H](CCCNC(=N)N)NC(=O)[C@H](Cc2c[nH]cn2)NC(=O)[C@@H](NC(=O)[C@@H](N)Cc2ccc(O)cc2)CC(=O)NC[C@@H](C(=O)N[C@@H](Cc2ccc(O)cc2)C(N)=O)NC(=O)[C@H](Cc2ccccc2)NC1=O` (H-YDHRFFNAF[Dap]Y-NH2; lactam 2-10): the figures for the negative logarithm of the EC50 (pEC50) in assay [5], in assay [4] and in assay [6] were less than 4.00, 4.88 and less than 4.00, respectively.
Turning to `C[C@@H]1NC(=O)[C@H](CC(N)=O)NC(=O)[C@H](Cc2ccccc2)NC(=O)[C@H](CCCNC(=N)N)NC(=O)[C@H](Cc2c[nH]c3ccccc23)NC(=O)[C@@H](NC(=O)[C@@H](N)Cc2ccc(O)cc2)CC(=O)NC[C@@H](C(=O)N[C@@H](Cc2ccc(O)cc2)C(N)=O)NC(=O)[C@H](Cc2ccccc2)NC1=O` (H-YDWRFNAF[Dap]Y-NH2; lactam 2-9), the values for the negative logarithm of the IC50 (pIC50) in assay [1] and in assay [2] were 5.14 and 4.99, respectively.
As for `C[C@@H]1NC(=O)[C@H](CC(N)=O)NC(=O)[C@@H](Cc2ccccc2)NC(=O)[C@H](CCCNC(=N)N)NC(=O)[C@H](Cc2c[nH]c3ccccc23)NC(=O)[C@@H](NC(=O)[C@@H](N)Cc2ccc(O)cc2)CC(=O)NC[C@@H](C(=O)N[C@@H](Cc2ccc(O)cc2)C(N)=O)NC(=O)[C@H](Cc2ccccc2)NC1=O` (H-YDWR[dF]NAF[Dap]Y-NH2; lactam 2-9), in assay [1], the pIC50 was less than 5.00. The negative logarithm of the EC50 (pEC50) in assay [5] is 5.65; in assay [4], 5.21; in assay [6] it was 4.80.
Consider `C[C@@H]1NC(=O)[C@H](CC(N)=O)NC(=O)[C@H](Cc2c[nH]c3ccccc23)NC(=O)[C@H](CCCNC(=N)N)NC(=O)[C@@H](Cc2ccccc2)NC(=O)[C@@H](NC(=O)[C@@H](N)Cc2ccc(O)cc2)CC(=O)NC[C@@H](C(=O)N[C@@H](Cc2ccc(O)cc2)C(N)=O)NC(=O)[C@H](Cc2ccccc2)NC1=O` (H-YD[dF]RWNAF[Dap]Y-NH2; lactam 2-9), for which the pIC50 was 5.51 in assay [1] and 5.17 in assay [2].
`CNC(=O)C[C@@H]1NC(=O)[C@H](C)NC(=O)[C@H](C)NC(=O)[C@H](C)NC(=O)[C@@H](NC(=O)[C@H](Cc2ccc(O)cc2)NN)CC(=O)NC[C@@H](C(=O)N[C@@H](Cc2ccc(O)cc2)C(N)=O)NC(=O)C(=O)[C@H](Cc2ccccc2)NC(=O)[C@H](C)NC1=O` (X3-DAAAD(NHMe)A[X4][Dap]Y-NH2; lactam 1-8) had a pEC50 in assay [3] of less than 4.00.
